Reference: ChEMBL document CHEMBL2439964, “Identification of a series of 1,3,4-trisubstituted pyrazoles as novel hepatitis C virus entry inhibitors” (Bioorg Med Chem Lett, 2013)
The source made the active and inactive calls. The calls are words filed in the database; no cut-off is given here.

Columns and labels:
[1] = Cytotoxicity against human HuH7 cells; format: cell-based, Huh-7
How it was run: (§1)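 Naïve Huh-7 cells in 384-well plates were given serially diluted compound, then infected with cell culture-derived HCV (HCVcc) at MOI 1. Live cells were analysed 72 h post-infection. EC50 came from 10-point dose-response in duplicate with quadruplicate measurements, or 5-point in duplicate for one series. CC50 came from automated per-well cell counts. SI = CC50/EC50.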

[2] = Cytotoxicity against human Huh-H1 cells; format: cell-based
[3] = tested on: Vesicular stomatitis virus; experiment: Antiviral activity against Vesicular stomatitis virus pseudoparticle expressing glycoprotein assessed as inhibition of pseudoparticles entry into human Huh-H1 cells after 2 days by luciferase reporter gene assay; format: functional, organism-based
Hepatitis C virus [4] = experiment: Antiviral activity against HCV genotype-1 pseudoparticle expressing envelope protein E1 and E2 assessed as inhibition of pseudoparticles entry into human Huh-H1 cells after 2 days by luciferase reporter gene assay; format: functional, organism-based, Hepacivirus hominis; details: genotype 1, Huh-H1, 48 h
Hepatitis C virus [5] = experiment: Antiviral activity against cell culture derived HCV infected in human HuH7 cells assessed as inhibition of viral replication after 72 hrs; format: functional, organism-based, Hepacivirus hominis; details: Huh-7, 72 h; how it was run: as §1
[6] = Selectivity index, ratio of CC50 for human HuH7 cells to EC50 for cell culture derived HCV; set-up: species or system Huh-7; how it was run: as §1

Cc1ccccc1-c1nn(-c2ccc(F)cc2F)cc1CNCCCN(C)C
CC50 [1]: > 20 µM | CC50 [2]: > 25 µM | inhibition [3]: inactive | EC50 (Hepatitis C virus [4]): 6.1 µM | EC50 (Hepatitis C virus [5]): 6.7 µM | Ratio CC50/EC50 [6]: >3

CN1CCN(CCNCc2cn(-c3ccc(F)cc3F)nc2-c2ccc(Cl)cc2)CC1
CC50 [1]: 19 µM | CC50 [2]: 9.1 µM | inhibition [3]: inactive | EC50 (Hepatitis C virus [4]): 1.9 µM | EC50 (Hepatitis C virus [5]): 0.38 µM | Ratio CC50/EC50 [6]: 50

CCCCCNc1nc(Nc2ccc([N+](=O)[O-])cc2)nc(OCC(F)(F)F)n1
CC50 [2]: > 25 µM | inhibition [3]: inactive

CN1CCN(CCCNCc2cn(-c3ccc([N+](=O)[O-])cc3)nc2-c2ccc(C(F)(F)F)cc2)CC1
CC50 [1]: 4.9 µM | EC50 (Hepatitis C virus [5]): 0.12 µM | Ratio CC50/EC50 [6]: 41

Cc1ccccc1-c1nn(-c2cccc(C(F)(F)F)c2)cc1CNCCN1CCN(C)CC1
CC50 [1]: 18 µM | EC50 (Hepatitis C virus [5]): 0.91 µM | Ratio CC50/EC50 [6]: 20

CN1CCN(CCNCc2cn(-c3ccc(F)cc3F)nc2-c2ccc(S(=O)(=O)N(C)C)cc2)CC1
CC50 [1]: > 20 µM | EC50 (Hepatitis C virus [5]): 1.8 µM | Ratio CC50/EC50 [6]: >11

Cc1ccccc1-c1nn(-c2ccc(F)cc2F)cc1CNCCCN1CCN(C)CC1
CC50 [1]: > 20 µM | EC50 (Hepatitis C virus [5]): 2.2 µM | Ratio CC50/EC50 [6]: >9

Cc1ccccc1-c1nn(-c2cc(F)ccc2F)cc1CNCCN1CCN(C)CC1
CC50 [1]: > 20 µM | EC50 (Hepatitis C virus [5]): 2.5 µM | Ratio CC50/EC50 [6]: >8

CCCN1CCC(CNCc2cn(-c3ccc(C(F)(F)F)cc3)nc2-c2ccc(OC(F)(F)F)cc2)CC1
CC50 [1]: 2.2 µM | EC50 (Hepatitis C virus [5]): 0.41 µM | Ratio CC50/EC50 [6]: 5.3
